Data on 1 compound can be found in ChEMBL document CHEMBL4043073, “Boronic Acid Modifications Enhance the Anti-Influenza A Virus Activities of Novel Quindoline Derivatives” (J Med Chem, 2017).

One series deals with Vero. Put plainly: Inhibition of Influenza A virus (A/Puerto Rico/8/34(H1N1)) hemagglutinin expressed in African green monkey Vero cells assessed as reduction in acid-induced syncytium formation treated at pH 5 for 10 mins measured after 2 hrs by Hema3Stat Pak-staining based microscopic analysis. It counts as cell-based. As to conditions: Influenza A virus (A/Puerto Rico/8/1934(H1N1)). A digest of the protocol: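 Vero cells transfected with PR8 HA plasmid. At 16 h HA was cleaved with 5 μg/mL TPCK-trypsin for 15 min at 37 °C. Cells were preincubated with compound 15 min at 37 °C, then held at pH 5.0 with compound for 10 min at 37 °C. After rinsing, cells were kept 2 h in 10% FBS medium, stained with Hema3Stat Pak and examined for syncytia by microscopy.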

The species entered for series [1] is Canis lupus familiaris. Put plainly: Inhibition of NFkappaB activation-mediated viral RNA synthesis in MDCK cells infected with Influenza A virus (A/Puerto Rico/8/34(H1N1)) assessed as NF-kB phosphorylation level at 5 uM preincubated with virus for 1 hr followed by viral infection measured after 4 hrs by Western blot method relative to control (reference value: 1.8). It counts as cell-based. A digest of the protocol: (§1)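 PR8 (MOI 1.0) pretreated with compound 1 h at 37 °C, then MDCK cells were kept in infecting medium with 5 or 10 μM for 4 h; ribavirin 50 μg/mL as comparator. Lysates were immunoblotted for phospho-ERK1/2, p38, NF-κB or Akt, with β-actin/GAPDH loading controls and AP/NBT-BCIP detection. Densitometry was normalised to uninfected cells (= 1.0); n = 3.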
A general note: A western blot detects proteins with antibodies after separation by electrophoresis.

Series [2] is filed under the species Canis lupus familiaris. Put plainly: Inhibition of MAPK signaling-mediated nuclear import of viral RNP in MDCK cells infected with Influenza A virus (A/Puerto Rico/8/34(H1N1)) assessed as ERK1/2 phosphorylation at 10 uM preincubated with virus for 1 hr followed by viral infection after 4 hrs by Western blot method relative to control (reference value: 1.4). It counts as cell-based. The method in brief: as §1

The nature of series [3]: Selectivity index, ratio of CC50 for MDCK cells to IC50 for Influenza A virus (A/Puerto Rico/8/34(H1N1)) infected in MDCK cells by plaque assay. It counts as toxicity, cell-based. As to conditions: dog, read-out: Ratio CC50/IC50.
The test system of a further series is NCI-H1299. Put plainly: Cytotoxicity against human H1299 cells at 20 uM after 48 hrs by resazurin based fluorescence method. Type of series: cell-based. The settings on record: nci-h1299, 48 h. A digest of the protocol: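 Confluent MDCK, A549 or H1299 cells exposed in triplicate to compound for 48 h at 37 °C (A549/H1299 at 20 μM). Resazurin added to 0.2 mg/mL final for 16 h. Fluorescence read at ex 544 / em 595 nm; viability as % of untreated.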
(Alamar Blue is a resazurin reagent that responds to reducing activity.)

Series [4] concerns Influenza A virus. The series is described as follows: Antiviral activity against Influenza A virus (A/Puerto Rico/8/34(H1N1)) infected in Kunming mouse assessed as pulmonary viral titer reduction at 10 mg/kg/day, po qd for 4 days measured on day 4 post last dose by crystal violet staining based plaque assay. As to conditions: A/Puerto Rico/8/1934(H1N1). Type of series: functional, organism-based. The method in brief:
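Female 4-week-old Kunming mice infected intranasally with PR8 (4 HAU/mouse). Oral gavage once daily began 2 h post-inoculation; placebo control. Mice euthanised on day 4; lungs homogenised in PBS and titrated by plaque assay on cell monolayers (agarose overlay, 3 days, crystal violet).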

Series [5] is described as follows: (§2) Antiviral activity against Influenza A virus (A/California/04/2009(H1N1)) infected in MDCK cells assessed as reduction in viral HA titer by measuring reduction in chicken RBC […] after 24 hrs by hemagglutination test. It counts as functional, cell-based. A digest of the protocol:
(§3)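 MDCK cells infected at MOI 3.0 (single-cycle) with PR8, Cal09 or swine H3N2 Minnesota, then treated with compound for 24 h. Supernatant HA titers were read by 2-fold serial dilution with an equal volume of 1% chicken RBCs, 60 min at 4 °C. Expressed as percent of untreated-cell HA titer; IC50 derived; n = 4.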

Series [6] concerns Influenza A virus (A/California/04/2009(H1N1)). The description is as §2. It counts as functional, cell-based. The method in brief:
as §3

Series [7] is described as follows: Drug uptake in human A549 cell nucleus at 20 uM after 4 hrs by DAPI staining based confocal microscopic analysis. It counts as ADME. The settings on record: a549, 4 h. A digest of the protocol: (§4)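 A549 cells incubated with 20 μM compound 4 h at 37 °C, then fixed and DAPI-stained. Compound intrinsic fluorescence located by confocal microscopy.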
Series [8] has as its system Influenza A virus. The series is described as follows: Antiviral activity against Influenza A virus (A/Puerto Rico/8/34(H1N1)) infected in Kunming mouse assessed as survival rate at 10 mg/kg/day, po qd for 7 days measured on day 14 post infection (reference value: 30%). It counts as functional. The settings on record: A/Puerto Rico/8/1934(H1N1).
For series [9], the species on record is Canis lupus familiaris. The series is described as follows: Inhibition of NFkappaB activation-mediated viral RNA synthesis in MDCK cells infected with Influenza A virus (A/Puerto Rico/8/34(H1N1)) assessed as NF-kB phosphorylation level at 10 uM preincubated with virus for 1 hr followed by viral infection measured after 4 hrs by Western blot method relative to control (reference value: 1.8). It counts as cell-based. The method in brief:
as §1

Series [10] deals with Influenza A virus. The series is described as follows: Antiviral activity against Influenza A virus (A/Puerto Rico/8/34(H1N1)) infected in MDCK cells assessed as virus yeild reduction at 10 uM preincubated with virus for 1 hr followed by viral infection for 1 hr measured at 24 hrs post infection by crystal violet staining based plaque assay. As to conditions: A/Puerto Rico/8/1934(H1N1). Type of series: functional, cell-based. The method in brief: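 PR8 (MOI 1.0) preincubated with compound (2.5–10 μM) 1 h at 37 °C, then used to infect MDCK cells. After adsorption, medium with the same compound concentration was added. At 24 h p.i. supernatant virus titer was measured by plaque assay; n = 3.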

Series [11] is filed under the species Canis lupus familiaris. Put plainly: Inhibition of MAPK signaling-mediated nuclear import of viral RNP in MDCK cells infected with Influenza A virus (A/Puerto Rico/8/34(H1N1)) assessed as p38 phosphorylation at 5 uM preincubated with virus for 1 hr followed by viral infection after 4 hrs by Western blot method relative to control (reference value: 5.1). Type of series: cell-based. A digest of the protocol: as §1

The subject of series [12] is Influenza A virus (A/Puerto Rico/8/1934(H1N1)). The series is described as follows: Inhibition of Influenza A virus (A/Puerto Rico/8/34(H1N1)) neuraminidase using MUNANA as substrate preincubated for 30 mins followed by substrate addition measured after 30 mins by fluorescence assay relative to control. A digest of the protocol:
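Inactivated PR8 virus supernatant mixed with compound (10 μM) in 33 mM MES […], 4 mM CaCl2 for 30 min at 37 °C. MUNANA (20 μM) was added for 30 min at 37 °C and the reaction stopped with glycine/ethanol pH 10.7. Fluorescence read at ex 360 / em 440 nm; zanamivir 10 μM as reference; n = 3.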

The subject of series [13] is Influenza A virus. The series is described as follows: Antiviral activity against Influenza A virus (A/Puerto Rico/8/34(H1N1)) infected in MDCK cells assessed as virus yeild reduction at 10 uM treated during viral adsorption for 1 hr measured at 24 hrs post infection by crystal violet staining based plaque assay. It counts as functional, cell-based. The settings on record: A/Puerto Rico/8/1934(H1N1). The method in brief:
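Time-of-addition on MDCK cells, PR8 MOI 1.0, 10 μM compound. Three arms: cells pretreated before infection; compound present during adsorption 1 h at 4 °C; or compound added after removal of unadsorbed virus. Virus yield at 24 h p.i. by plaque assay; n = 3.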

For series [14], the system named is Influenza A virus. Put plainly: Antiviral activity against Influenza A virus H3N2 strain (A/swine/Minnesota/02719/2009) infected in MDCK cells assessed as reduction in viral HA titer by measuring reduction in chicken RBC […] after 24 hrs by hemagglutination test. It counts as functional, cell-based. The method in brief:
as §3

Series [15] in a line: Drug uptake in human A549 cells at 20 uM after 4 hrs by DAPI staining based confocal microscopic analysis. It counts as ADME, cell-based. The settings on record: a549, 4 h. A digest of the protocol:
as §4

Calls of active or inactive are those of the source. No cut-off for these calls is given here.

In the case of `O=C(Nc1ccccc1Nc1c2ccccc2nc2c1[nH]c1ccccc12)c1cccc(B(O)O)c1`, the inhibition entry with Vero is “inactive”. The fold change (FC) in the series listed under Canis lupus familiaris [1] was 0.9; in the series listed under Canis lupus familiaris [2], 0.6; in the series filed under Canis lupus familiaris [9] it was 0.4; in the series filed under Canis lupus familiaris [11], 3.3. The selectivity ratio in [3] lay in the range of 56.8 to 64.6. Moreover, the Activity result in the series with NCI-H1299 was “Non-Toxic”; in [6], “Dose-dependent effect”; in the series on Influenza A virus [14], “Dose-dependent effect”. The result in the series on Influenza A virus [4], in the series with Influenza A virus [10] and in the series on Influenza A virus [13] was Active. For the same compound, the figures for the half-inhibitory concentration (IC50) (in series [5]; in the series with Influenza A virus [14]) were 4.3 µM and 3000 nM, respectively. The Drug uptake entry is given as “Not Active” in series [7] and “Active” in [15]. Further, the survival at 10 mg/kg/day in the series on Influenza A virus [8] came to 90%. The inhibition in series [12] is 72%.

In general, inhibition refers to how much of the control response was suppressed. Broadly, the IC50 is the concentration at which inhibition is half-maximal.
